The source made the active and inactive calls. The rule behind the calls is not given here.
What was measured:
[1] = test system: HL-60(TB); experiment: Cytotoxicity against human HL-60(TB) cells; assay type: functional, cell-based
Method in brief: (§1)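 Human colon cancer and leukaemia line panel. Compounds tested from 10^-4 to 10^-8 M, and IC50 values determined.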

[2] = test system: KM12; experiment: Cytotoxicity against human KM12 cells; assay type: functional, cell-based; method in brief: as §1
[3] = test system: HCT-15; experiment: Cytotoxicity against human HCT15 cells; assay type: functional, cell-based; method in brief: as §1
[4] = test system: HSC-2; experiment: Cytotoxicity against human HSC2 cells after 48 hrs; assay type: functional; settings: HSC-2, 48 h
Method in brief: (§2)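 Human HSC-2, HSC-3, HSC-4 squamous carcinoma and HL-60 promyelocytic leukaemia cells incubated with compound for 48 h. CC50, the concentration killing 50% of cells, read from a dose–response curve.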

[5] = test system: L1210; experiment: Growth inhibition of mouse L1210 cells; assay type: functional, cell-based
[6] = molecular target: T1, ATP-dependent translocase ABCB1 (Homo sapiens, UniProt P08183); experiment: Inhibition of human MDR1-mediated multidrug resistant in mouse L5178Y cells at 4 uM treated 10 mins before rhodamine 123 challenge measured after 20 mins relative to control; assay type: cell-based
T1 sequence (P08183 whole entry): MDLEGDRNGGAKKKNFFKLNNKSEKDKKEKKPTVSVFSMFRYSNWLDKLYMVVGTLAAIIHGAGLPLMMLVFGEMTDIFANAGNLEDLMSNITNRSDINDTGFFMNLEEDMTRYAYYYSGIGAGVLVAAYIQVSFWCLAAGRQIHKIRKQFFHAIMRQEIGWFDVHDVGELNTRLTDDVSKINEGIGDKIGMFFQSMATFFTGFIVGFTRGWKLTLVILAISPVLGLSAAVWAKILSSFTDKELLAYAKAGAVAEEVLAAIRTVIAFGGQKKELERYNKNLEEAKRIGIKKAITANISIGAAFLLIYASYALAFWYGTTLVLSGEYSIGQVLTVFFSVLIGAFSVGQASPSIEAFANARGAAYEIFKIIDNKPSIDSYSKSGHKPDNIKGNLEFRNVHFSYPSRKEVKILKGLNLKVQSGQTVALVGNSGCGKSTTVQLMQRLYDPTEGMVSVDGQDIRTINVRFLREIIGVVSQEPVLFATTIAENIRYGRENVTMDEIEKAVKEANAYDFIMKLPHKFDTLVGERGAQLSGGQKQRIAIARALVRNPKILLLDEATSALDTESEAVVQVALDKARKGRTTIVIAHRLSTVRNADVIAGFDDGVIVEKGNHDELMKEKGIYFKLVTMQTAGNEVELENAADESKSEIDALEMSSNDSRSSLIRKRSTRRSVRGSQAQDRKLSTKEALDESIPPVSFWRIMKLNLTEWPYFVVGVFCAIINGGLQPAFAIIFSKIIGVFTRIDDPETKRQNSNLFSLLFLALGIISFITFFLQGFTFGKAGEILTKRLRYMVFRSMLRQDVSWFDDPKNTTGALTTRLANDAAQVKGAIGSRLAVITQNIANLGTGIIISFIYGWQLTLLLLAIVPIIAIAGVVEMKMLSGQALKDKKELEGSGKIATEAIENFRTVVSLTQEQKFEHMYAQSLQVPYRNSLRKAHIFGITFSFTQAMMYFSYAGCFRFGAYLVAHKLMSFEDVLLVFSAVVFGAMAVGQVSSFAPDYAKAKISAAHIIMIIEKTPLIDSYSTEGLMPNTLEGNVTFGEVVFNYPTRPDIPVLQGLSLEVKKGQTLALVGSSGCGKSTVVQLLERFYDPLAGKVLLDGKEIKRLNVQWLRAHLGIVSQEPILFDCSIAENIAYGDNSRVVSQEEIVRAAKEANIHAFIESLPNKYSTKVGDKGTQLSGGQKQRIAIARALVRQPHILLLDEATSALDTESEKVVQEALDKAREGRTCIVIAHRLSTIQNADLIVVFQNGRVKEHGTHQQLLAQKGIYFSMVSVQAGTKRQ
Method in brief: (§3)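 Compounds in DMSO were added at room temperature to mdr1-transfected and parental L5178Y cells. After 10 min, rhodamine 123 was added, followed by 20 min at 37 °C. Cellular rhodamine fluorescence was measured and expressed as fluorescence activity ratio (FAR); FAR >1 indicates MDR reversal.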

[7] = test system: HSC-4; experiment: Selectivity index, ratio of CC50 for human normal cells to CC50 for human HSC4 cells; assay type: functional
[8] = test system: CCRF-CEM; experiment: Growth inhibition of human CEM cells; assay type: functional, cell-based
[9] = test system: HCT-116; experiment: Cytotoxicity against human HCT116 cells; assay type: functional, cell-based; method in brief: as §1
[10] = test system: HCC 2998; experiment: Cytotoxicity against human HCC2998 cells; assay type: functional, cell-based; method in brief: as §1
[11] = Cytotoxicity against human HGF cells after 48 hrs; assay type: cell-based
Method in brief: (§4)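 Cells were exposed to a dose range for 48 h, following a literature method. CC50 was read from the dose–response curve.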

[12] = test system: COLO 205; experiment: Cytotoxicity against human COLO205 cells; assay type: functional, cell-based; method in brief: as §1
[13] = test system: HSC-2; experiment: Selectivity index, ratio of CC50 for human normal cells to CC50 for human HSC2 cells; assay type: functional
[14] = test system: RPMI-8226; experiment: Cytotoxicity against human RPMI8226 cells; assay type: functional, cell-based; method in brief: as §1
[15] = test system: HL-60; experiment: Cytotoxicity against human HL60 cells after 48 hrs; assay type: functional; settings: HL-60, 48 h; method in brief: as §2
[16] = test system: HL-60; experiment: Selectivity index, ratio of CC50 for human normal cells to CC50 for human HL60 cells; assay type: functional
[17] = test system: HSC-3; experiment: Selectivity index, ratio of CC50 for human normal cells to CC50 for human HSC3 cells; assay type: functional
[18] = molecular target: T1, ATP-dependent translocase ABCB1; experiment: Inhibition of human MDR1-mediated multidrug resistant in mouse L5178Y cells at 40 uM treated 10 mins before rhodamine 123 challenge measured after 20 mins relative to control; assay type: cell-based; method in brief: as §3
[19] = test system: K562; experiment: Cytotoxicity against human K562 cells; assay type: functional, cell-based; method in brief: as §1
[20] = test system: SW-620; experiment: Cytotoxicity against human SW620 cells; assay type: functional, cell-based; method in brief: as §1
[21] = test system: MOLT-4; experiment: Growth inhibition of human Molt4/C8 cells; assay type: functional, cell-based
[22] = Cytotoxicity against human HPLF cells after 48 hrs; assay type: cell-based; method in brief: as §4
[23] = test system: HT-29; experiment: Cytotoxicity against human HT-29 cells; assay type: functional, cell-based; method in brief: as §1
[24] = test system: HSC-4; experiment: Cytotoxicity against human HSC4 cells after 48 hrs; assay type: functional; settings: HSC-4, 48 h; method in brief: as §2
[25] = test system: HSC-3; experiment: Cytotoxicity against human HSC3 cells after 48 hrs; assay type: functional; settings: HSC-3, 48 h; method in brief: as §2

Row | SMILES | IC50 [1] [µM] | IC50 [2] [µM] | IC50 [3] [µM] | CC50 [4] [µM] | growth inhibition (GI) [5] | Ratio [6] | Ratio [7] | growth inhibition (GI) [8] | IC50 [9] [µM] | CC50 at 48 h [11] [µM] | Ratio [13] | CC50 [15] [µM] | Ratio [16] | Ratio [17] | Ratio [18] | IC50 [20] [µM] | growth inhibition (GI) [21] | CC50 at 48 h [22] [µM] | CC50 [24] [µM] | CC50 [25] [µM] | other results
1 | O=C1/C(=C/c2ccccc2)CN(C(=O)C#CC(=O)N2C/C(=C\c3ccccc3)C(=O)/C(=C/c3ccccc3)C2)C/C1=C\c1ccccc1 | 0.25 | 0.28 | 0.39 | 0.19 | Active | 42 | 8.46 | Active | 0.12 | 8.5 | 41.4 | 0.87 | 9.05 | 16.1 | 45.7 | 0.2 | Active | 13 | 0.93 | 0.49 | IC50 [10]: 0.41 µM; IC50 [12]: 0.25 µM; IC50 [14]: 0.08 µM; IC50 [19]: 0.3 µM; IC50 [23]: 0.2 µM
2 | O=c1[nH]cc(F)c(=O)[nH]1 [FLUOROURACIL] | > 2510 | – | – | – | – | – | – | – | – | – | – | – | – | – | – | 380 | – | – | – | – | –
3 | O=C1/C(=C/c2ccccc2)CN(C(=O)/C=C/C=C/C(=O)N2C/C(=C\c3ccccc3)C(=O)/C(=C/c3ccccc3)C2)C/C1=C\c1ccccc1 | – | – | – | 2.6 | Active | 48.6 | 5.47 | Active | – | 39 | 13.5 | 7.4 | 4.73 | 4.12 | 44.3 | – | Active | 47 | 6.4 | 8.5 | –
4 | O=C1/C(=C/c2ccccc2)CN(C(=O)C(=O)N2C/C(=C\c3ccccc3)C(=O)/C(=C/c3ccccc3)C2)C/C1=C\c1ccccc1 | 0.2 | 0.04 | 0.3 | 0.085 | Active | 19.3 | 16.3 | Active | 0.03 | 3.8 | 38.4 | 0.11 | 29.6 | 21.7 | 41.1 | 0.07 | Active | 5.3 | 0.2 | 0.15 | IC50 [10]: 0.19 µM; IC50 [12]: 0.36 µM; IC50 [14]: 0.25 µM; IC50 [19]: 0.2 µM; IC50 [23]: 0.17 µM
5 | O=C1/C(=C/c2ccccc2)CN(C(=O)c2cccc(C(=O)N3C/C(=C\c4ccccc4)C(=O)/C(=C/c4ccccc4)C3)c2)C/C1=C\c1ccccc1 | 2.04 | 0.35 | 1.7 | 3.2 | Active | 38.9 | 4.54 | Active | 0.2 | 42 | 11.3 | 6.6 | 5.5 | 5.76 | 61.3 | 0.36 | Active | 46 | 8 | 6.3 | IC50 [12]: 2.4 µM; IC50 [14]: 0.73 µM; IC50 [19]: 1.55 µM; IC50 [23]: 0.55 µM

Reference: ChEMBL document CHEMBL2010770, “Dimeric 3,5-bis(benzylidene)-4-piperidones: a novel cluster of tumour-selective cytotoxins possessing multidrug-resistant properties” (Eur J Med Chem, 2012)
